# Bioassay records from PubChem BioAssay.
# An excerpt weighted towards active compounds, which were near 5.8% of everything screened.
# RBBP9 inh = human RBBP9 hydrolase inhibition; 220,000 compounds, 0.2% hits; recombinant RBBP9, FP-Rh probe fluorescence polarization; inhibition, % at 7.94 µM; AID 1515;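 active means inhibition above the campaign mean of all tested compounds plus 3 SD, cut at about 14% in these data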;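 further: plate controls were DMSO wells with RBBP9 for no effect and wells lacking RBBP9 protein for full effect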
#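 Controls: DMSO-treated enzyme wells and wells lacking RBBP9 | Material: RBBP9 protein | Technique: Fluorescence polarization | Replication: Single well per compound, no replicates | Buffer or medium: Tris-NaCl-Pluronic buffer, pH 8.0 | Timing: 30 min compound preincubation, 45 min probe labeling, 25 °C | Read-out basis: Percent inhibition from mP, scaled between DMSO and no-protein wells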
# 14-3-3 Bad inh = disrupts binding of bovine 14-3-3 zeta to phospho-Bad peptide | AID 781 | inhibition, % at 21.7 µM | TR-FRET 14-3-3zeta/Dy647-pBad peptide displacement, 1 h | 220,000 compounds, 0.71% hits | P63103;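 active means inhibition above about 70%, limit read from the data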;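 further: 0% = full 14-3-3 plus peptide FRET controls and 100% = background without 14-3-3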
# WT yeast gro inh = growth inhibition of WT yeast, mitochondrial fusion screen | inhibition, % at 10 µM | 190,000 compounds, 2.1% hits | mitochondrial fusion phenotypic screen, WT strain; in the data active means inhibition above about 58%; tested in S. cerevisiae
# p47phox inh = p47phox (human) inhibition; P14598; p47phox/p22phox peptide binding, fluorescence polarization, 2 h; inhibition, % at 24.7 µM; 220,000 compounds, 0.53% hits; AID 1274;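 active means inhibition above about 30%, limit read from the data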;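 further: 0% = p47phox with labelled peptide and 100% = labelled peptide alone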
# Target sequence (P14598 whole entry, looked up): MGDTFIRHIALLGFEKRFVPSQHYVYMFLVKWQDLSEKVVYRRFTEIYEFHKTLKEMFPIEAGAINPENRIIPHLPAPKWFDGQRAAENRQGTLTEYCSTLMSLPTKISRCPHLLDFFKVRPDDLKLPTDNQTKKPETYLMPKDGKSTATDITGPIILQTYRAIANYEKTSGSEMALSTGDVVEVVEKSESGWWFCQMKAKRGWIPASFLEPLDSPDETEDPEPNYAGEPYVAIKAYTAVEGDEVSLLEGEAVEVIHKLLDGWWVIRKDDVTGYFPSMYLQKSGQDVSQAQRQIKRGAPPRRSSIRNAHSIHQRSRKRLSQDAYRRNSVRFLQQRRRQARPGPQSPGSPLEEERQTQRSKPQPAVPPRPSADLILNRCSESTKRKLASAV
# ROMK mod = modulates human ROMK potassium channel activity. Tet-inducible ROMK, thallium flux fluorescence; actives lie on both sides. B-score at 10 µM. 130,000 compounds, 2% hits;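 active means signal ratio slope over the read window, or its plate-corrected B-score, at least 3 SD from the plate mean, either direction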;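 further: B-score of the F/F0 ratio slope over 7 to 12 s after thallium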
# KCC2 mod = modulates chloride dependent transport by human KCC2; Q9H2X9; KCC2 cells, thallium flux FluoZin-2 fluorescence; B-score of Tl+ flux slope (higher = more flux/activation; lower = inhibition) at 10 µM; 190,000 compounds, 2.2% hits;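 active means thallium flux slope and its plate-corrected score both differing from the plate sample mean at a set confidence after two filtering rounds, in either direction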;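 further: slope of fluorescence scaled to starting intensity during 10 to 20 s after thallium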
# Active calls of the source: *; . = not tested or not shown; [ ] = remark or other dose.
SMILES,RBBP9 inh,14-3-3 Bad inh,WT yeast gro inh,p47phox inh,ROMK mod,KCC2 mod
CC1(CO)COC(c2ccccc2)=N1 (stereo unspecified),4,2,.,5,.,-0.28
N=c1c2c(n(Cc3ccc([N+](=O)[O-])cc3)c3c1CCC3)CCCC2,2,-4,67*,-2,1.2,-0.14
Nc1nc(-c2ccco2)nn1S(=O)(=O)c1ccc(Cl)cc1,-8,-5,-14,-1,0.44,0.52
Cc1cccc2sc(N(CCCN(C)C)C(=O)c3nc4ccccc4s3)nc12,-10,21,20,-5,.,2.8
O=C(O)CCCCCN1C(=O)C2CCCCC2C1=O (stereo unspecified),4,-9,-4,-4,0.7,-0.56
CCN1CCN(c2ccc(NC(=O)c3cccc(F)c3)cc2Cl)CC1,1,-4,-9,-2,0,0.52
COc1ccc(C2c3sc(=O)[nH]c3SC3C4CCC(C4)C23)cc1 (stereo unspecified),-9,-4,65*,-18,.,-0.062
CC(=O)OCC1OC(Nc2cccc(C)c2)C(OC(C)=O)C(OC(C)=O)C1OC(C)=O (stereo unspecified),-15,-17,-13,-7,.,0.065
Cc1cccc(C)c1NC(=S)Nc1ccc(Cl)c(Cl)c1,1,-15,80*,1,0.079,4.4
COc1ccccc1N1CCN(C(=O)c2ccoc2C)CC1,0,10,-2,-9,0.087,-0.064
O=C(COc1ccccc1[N+](=O)[O-])N/N=C/C=C/c1ccco1,-9,-2,71*,0,-1.1,-0.11
NC(=O)c1nn(CC(=O)Nc2ccc3c(c2)OCO3)cc1[N+](=O)[O-],-8,1,-3,-2,0.066,1.2
c1ccc(Nc2ncnc3c2oc2ccccc23)cc1,1,71*,13,-8,.,1.7
C=CCNC(=S)N/N=C(\C)c1cccc(NC(C)=O)c1,-2,-6,-16,-12,-0.21,-0.23
O=c1cc(C(F)(F)F)[nH]c2c(C(F)(F)F)cccc12,-7,11,78*,-1,-2,-0.84
CSc1ccc(CN2CCC(CO)(Cc3ccc(Cl)cc3)CC2)cc1,-2,-4,67*,-17,-3,-1
CCN/C=C(\C#N)S(=O)(=O)c1ccc(Br)cc1,0,-3,.,-15,.,0.92
O=C1C2C3C=CC(C3)C2C(=O)N1CCCCN1C(=O)C2C3C=CC(C3)C2C1=O (stereo unspecified),4,73*,3,-2,0.049,-0.23
Cc1nc(CS(=O)c2ccc(Cl)cc2)cc(NCc2ccc(Cl)cc2Cl)n1 (stereo unspecified),-9,8,59*,0,-0.022,.
COC(=O)C1=CN(CCOC23CC4CC(CC(C4)C2)C3)C=C(C(=O)OC)C1c1ccsc1,-6,-7,68*,-13,0.61,-0.025
COc1ccc(-c2nn(-c3ccccc3)cc2/C=C/C(=O)N2CCOCC2)cc1OC,-10,-4,10,-14,0.45,-0.28
N=C(N)c1ccc(/C=C/c2ccc(C(=N)N)cc2O)cc1,-4,1,.,20,.,0.062
COCCN1C(=O)N(c2cccc(C)c2)C(=O)C1CC(=O)Nc1ccc(F)cc1 (stereo unspecified),7,93*,-5,7,-0.0037,-0.91
CCOC(=O)C1=NN(c2ccccc2)C2C(=O)N(c3ccccc3OC)C(=O)C12 (stereo unspecified),-8,-1,.,8,.,0.25
c1ccc(CSc2ncnc3c2cnn3Cc2ccccc2)cc1,3,5,67*,-8,1.1,-0.23
SMILES,RBBP9 inh,14-3-3 Bad inh,WT yeast gro inh,p47phox inh,ROMK mod,KCC2 mod
Fc1ccccc1Cc1noc(CN2CCC(OCc3cccnc3)CC2)n1,1,-4,7,3,1,0.28
CC1Cc2ccccc2N1C(=O)COc1ccc2c(c1)OCO2 (stereo unspecified),-5,-2,-3,-7,.,-2.8
COc1cc(/C=N/n2cnnc2)ccc1OCc1ccccc1,-3,4,64*,-20,.,0.44
Cc1cccc(N/C(N)=N/c2nc(C)c(Cc3ccccc3)c(=O)[nH]2)c1,-10,-13,0,-4,0.0055,1
CN(C)CCCNS(=O)(=O)c1ccc(N2CCC(c3ccc(Cl)cc3)=N2)cc1,-10,18,.,41*,-2.6,.
Cc1ccc(S(=O)(=O)N2CCOCC2)cc1NC(=O)CNCC1CCCCC1,-10,27,-2,-2,-1,0.34
Nc1c(Cl)ncnc1NCCc1ccc(O)cc1,5,-1,.,-1,.,0.29
